Screens deposited in PubChem BioAssay by Johns Hopkins Ion Channel Center.
hERG protect – compounds protecting human hERG from proarrhythmic drug block. CHO-hERG, FluxOR thallium flux, dofetilide IC70 present. activation (rescue from dofetilide block), less the hit threshold, % at 10 µM. 0.51% of 310,000 active;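 active = activation above the mean of controls blocked by dofetilide plus 5 SD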;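 note: thallium influx through hERG after potassium depolarization seen as dye fluorescence rise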
KCNQ1 act – human KCNQ1 channel potentiation or activation; P51787; CHO-K1 KCNQ1, thallium flux FluxOR fluorescence; active compounds read high; B-score at 10 µM; 0.35% of 310,000 active;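 active = fluorescence ratio B-score, a plate-corrected score, at least three library SD, with initial intensity B-score within 5 SD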
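Test system: CHO-K1 cells stably expressing KCNQ1 / Medium: assay buffer / Also added: depolarizing K+/Tl+ stimulus, K2SO4 and Tl2SO4 each 12.5 mM in 5x stock / Incubation: 90 min dye loading and 20 min compound exposure, both at room temperature / Signal: thallium influx via FluxOR fluorescence, kinetic imaging / Evaluation: B score of baseline-normalized fluorescence ratio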
KCNK3 block – human KCNK3 channel inhibition, primary screen. B-score at 10 µM. 0.84% of 340,000 active. O14649. CHO-KCNK3 thallium flux, FluxOR fluorescence; active compounds read low. AID 602410;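 active = B-score under library mean minus 4 SD, starting fluorescence ratio at most library mean plus 5 SD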;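 note: more negative B-score means stronger inhibition of thallium flux through KCNK3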
Target sequence (O14649 whole entry, looked up): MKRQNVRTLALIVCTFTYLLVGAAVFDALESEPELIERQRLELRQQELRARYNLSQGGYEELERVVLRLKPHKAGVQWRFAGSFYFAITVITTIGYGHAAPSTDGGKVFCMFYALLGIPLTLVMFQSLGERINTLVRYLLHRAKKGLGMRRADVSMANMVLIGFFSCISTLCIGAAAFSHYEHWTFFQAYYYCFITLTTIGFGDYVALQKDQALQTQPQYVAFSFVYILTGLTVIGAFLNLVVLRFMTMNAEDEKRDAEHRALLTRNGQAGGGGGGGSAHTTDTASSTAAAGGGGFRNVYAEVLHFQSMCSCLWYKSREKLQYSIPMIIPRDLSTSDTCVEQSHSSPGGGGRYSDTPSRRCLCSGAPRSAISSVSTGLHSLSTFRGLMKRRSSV
Kir21 inh – blocks the mouse Kir2.1 inward-rectifier potassium channel | HEK293-Kir2.1, FluxOR thallium flux fluorescence; active compounds read low | AID 1672 | B-score at 10 µM | 0.85% of 310,000 active | P35561;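 active = fluorescence ratio B-score at or below minus 3 SD of library scores, with starting-brightness B-score within 2 SD, cut at about -4.2 in these data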;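 note: channel flux triggered by added potassium and thallium sulfate stimulus; B-score of peak minus minimum fluorescence over baseline after thallium stimulus; more negative B-score means stronger Kir2.1 block with less thallium influx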
Target sequence (P35561 whole entry, looked up): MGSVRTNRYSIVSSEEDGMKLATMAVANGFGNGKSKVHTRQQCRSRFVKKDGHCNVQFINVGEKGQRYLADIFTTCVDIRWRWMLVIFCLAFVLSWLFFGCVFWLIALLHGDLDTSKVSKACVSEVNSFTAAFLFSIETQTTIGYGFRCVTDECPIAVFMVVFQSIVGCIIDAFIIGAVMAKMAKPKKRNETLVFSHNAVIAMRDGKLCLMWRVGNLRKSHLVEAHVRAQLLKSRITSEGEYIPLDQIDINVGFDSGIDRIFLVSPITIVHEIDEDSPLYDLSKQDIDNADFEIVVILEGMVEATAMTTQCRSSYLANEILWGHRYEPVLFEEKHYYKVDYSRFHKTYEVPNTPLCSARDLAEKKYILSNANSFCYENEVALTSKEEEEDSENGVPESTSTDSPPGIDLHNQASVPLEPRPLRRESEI
KCNK9 block – human KCNK9 channel inhibition | Q9NPC2 | HEK293 KCNK9, FluxOR thallium flux fluorescence; active compounds read low | B-score at 10 µM | 1.2% of 310,000 active | AID 488922;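 active = ratio B-score over 3 SD below the library mean, with starting fluorescence within 5 SD of its mean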;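 note: negative B-score means less thallium flux so channel inhibition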
KCNQ1 block – inhibitors of human KCNQ1 potassium channel; CHO-K1 KCNQ1, FluxOR thallium flux fluorescence; active compounds read high; B-score at 10 µM; 1.3% of 310,000 active;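 active = compounds whose thallium flux B-score, printed positive for inhibition, exceeds three library SD while starting fluorescence stays within three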;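 note: channel opened by potassium depolarization with thallium stimulus after 20 min compound exposure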
KCNQ1 inh valid – confirmation of human KCNQ1 potassium channel inhibitors; inhibition, % at 10 µM; KCNQ1 cell line, FluxOR thallium flux fluorescence; shares compounds with KCNQ1 block; AID 588353; 93% of 1,600 active;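 active = primary screen active, with duplicate mean exceeding buffer control mean plus 3 SD of buffer wells, cut at about 28% in these data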;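 note: 0% = buffer control ratio and 100% = XE991 inhibitor control ratio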
CHO Tl flux – counter-screen for KCNQ1 inhibitors: effect in parental CHO cells | shares compounds with KCNQ1 block | parental CHO-K1, FluxOR thallium flux fluorescence ratio; active compounds read low; zero means no signal rise above baseline | fluorescence ratio (Tl flux) at 10 µM | 21% of 1,600 active | AID 588366;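 active = mean of duplicate thallium-flux fluorescence ratios in parental host cells more than 5 SD below the buffer control mean, cut at about 0.38 in these data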;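 note: ratio is peak minus minimum fluorescence divided by baseline fluorescence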
KCNQ1 ephys val – blocks human KCNQ1 current in automated patch clamp | shares compounds with KCNQ1 block | KCNQ1-CHO cells | calls only at 10 µM | 20% of 490 active | AID 624120;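 active = KCNQ1 current drop exceeding 3 SD of negative control wells, seen in both duplicate runs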;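 note: steady state current during a 2 s step from -80 to +40 mV; negative values mean current inhibition and positive values mean potentiation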
KCNQ2 spec – rat KCNQ2 inhibition in KCNQ1 inhibitor specificity screen. KCNQ2 cells, FluxOR thallium flux fluorescence. shares compounds with KCNQ1 block. inhibition, % at 10 µM. 71% of 1,600 active;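 active = mean percent inhibition of the KCNQ2 thallium signal more than 5 SD above the buffer-only control wells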;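 note: KCNQ2 expressed in CHO cells; 0% = buffer control wells and 100% = XE-991 inhibitor control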
KCNQ1-KCNE1 inh – selectivity of KCNQ1 inhibitors: inhibition of human KCNQ1/KCNE1 channel; shares compounds with KCNQ1 block; KCNQ1/KCNE1 cells, FluxOR thallium flux fluorescence; inhibition, % at 10 µM; 77% of 1,600 active;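 active = mean percent inhibition of duplicate wells above the buffer-only control mean plus 3 SD of those controls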;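 note: 0% = buffer only wells and 100% = XE-991 inhibitor control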
KCNK9 inh conf – confirmation of human KCNK9 potassium channel inhibitors; shares compounds with KCNK9 block; HEK293 KCNK9 cells, FluxOR thallium flux fluorescence; inhibition, % at 10 µM; 43% of 4,900 active; AID 492992;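 active = thallium signal inhibited by more than 5 SD of the compound-free buffer control wells, on both duplicate plates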;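 note: 0% = assay buffer control wells without compound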
Kir2-1 spec – selectivity of KCNK9 modulators against mouse Kir2.1; shares compounds with KCNK9 block; inhibition, % at 10 µM; 4% of 4,900 active; Kir2.1 cells, FluxOR thallium flux fluorescence; AID 492993;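 active = thallium signal drop more than 5 SD beyond the mean of the no-compound control wells, seen in both duplicate plates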;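 note: signal is fluorescence rise after thallium addition divided by baseline fluorescence; plate controls were assay buffer only for no effect and full block by chlorpromazine control for full effect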
KCNK9 uninduced – non-induced cell nonspecific activity of KCNK9 modulators; shares compounds with KCNK9 block; non-induced KCNK9-HEK293, FluxOR thallium flux; inhibition, % at 10 µM; 40% of 4,900 active; AID 492997;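 active = thallium signal drop beyond 5 SD of the untreated control mean, on both duplicate plates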;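 note: plate controls were buffer only IC0 wells for no effect and SID17386958 at its maximal inhibitory level for full effect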
KCNK3 confirm – confirmation of human KCNK3 two-pore domain potassium channel inhibitors; ratio percent of control, % at 10 µM; shares compounds with KCNK3 block; 99% of 2,400 active; AID 651638; CHO-KCNK3 thallium flux, FluxOR fluorescence; 0% buffer, 100% carvedilol maximal block;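 active = ratio percent of control, averaged over triplicates, above buffer control mean plus 5 SD, cut at about 64% in these data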;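 note: ratio is the fluorescence rise from min to max over baseline after thallium stimulus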
KCNK3 uninduced – counter-screen for KCNK3 inhibitors: effect in non-induced cells; non-induced KCNK3 parental cells, FluxOR thallium flux; active compounds read low; shares compounds with KCNK3 block; AID 651747; 40% of 2,400 active; thallium flux ratio (lower = more inhibition) at 10 µM;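 active = thallium flux ratio, averaged over three wells, more than 5 SD below the buffer control mean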;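 note: host cells are CHO cells without KCNK3 induction; ratio is peak minus trough fluorescence over baseline then normalized to buffer controls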
Starred values were filed as active, the others as inactive; i = inactive; nt = no result given; + = active, no number. Compounds with a hit are over-represented: about 3.8% of the library has one in this group of screens.

SMILES | hERG protect | KCNQ1 act | KCNK3 block | Kir21 inh | KCNK9 block | KCNQ1 block | KCNQ1 inh valid | CHO Tl flux | KCNQ2 spec | KCNQ1-KCNE1 inh | KCNK9 inh conf | Kir2-1 spec | KCNK9 uninduced | others
Brc1cccc(CNCCc2ccc3c(c2)OCO3)c1 | -1.3 | i | i | -2.94 | i | 6* | 100.5* | 0.441 | 85.7%* | 53.5%* | nt | nt | nt | KCNQ1 ephys val=+
CCCCN1CCC(O)(c2ccccc2)C(C(=O)c2ccccc2)C1 (configuration not stated) | -12.2 | i | i | -2.3 | i | i | nt | nt | nt | nt | i | i | i
CCOc1cc2c(cc1OCC)-n1cccc1C(c1ccccc1O)NC2 (configuration not stated) | -8.8 | i | i | -0.36 | i | i | nt | nt | nt | nt | nt | nt | nt
COc1nc(NCC2CCCO2)nc(N2CC3CC(C2)c2cccc(=O)n2C3)n1 (configuration not stated) | -11.0 | i | i | 1.04 | i | i | nt | nt | nt | nt | nt | nt | nt
O=C(c1ccco1)c1cn(Cc2ccc(Cl)cc2)c2ccccc12 | -15.9 | i | i | -1.5 | -8.71* | i | nt | nt | nt | nt | 56.5%* | i | 37.0%*
Brc1cc2c(cc1CN1CCN(c3ccccc3)CC1)OCCO2 | -3.8 | i | i | -0.15 | i | i | nt | nt | nt | nt | i | i | i
Cc1nn(Cc2ccccc2Cl)c(Cl)c1C(=O)OCC(=O)NC(=O)NC1CCCCC1 | -7.5 | i | i | 0.91 | i | i | nt | nt | nt | nt | i | i | i
CCOC(=O)C(O)(c1ccc(NC(=O)c2ccc(Cl)c(Cl)c2)cc1)C(F)(F)F (configuration not stated) | -9.2 | i | i | -2.14 | i | 6* | 123.0* | 0.531 | 93.0%* | 144.5%* | nt | nt | nt | KCNQ1 ephys val=i
O=C(COc1ccccc1Cl)N1CCCC(N2CCN(c3ccc(F)cc3)CC2)C1 (configuration not stated) | -15.3 | i | i | 0.16 | i | i | nt | nt | nt | nt | i | i | i
O=C(c1ccc2c(c1)N(Cc1ccc(F)cc1)CCS2)N1CCC2(CC1)OCCO2 | -9.9 | i | i | -0.43 | i | i | nt | nt | nt | nt | i | i | i
O=C(Nc1ccccc1)c1cccn(Cc2ccccc2)c1=O | -10.6 | i | i | 0.7 | i | i | nt | nt | nt | nt | nt | nt | nt
CCCCn1c(=O)c(C(=O)Nc2ccccc2S(N)(=O)=O)c(O)c2ccccc21 | -4.4 | i | i | 1.07 | i | i | nt | nt | nt | nt | nt | nt | nt
COc1ccc(OCC(=O)N2CCCC(N3CCN(c4ccccc4C)CC3)C2)cc1 (configuration not stated) | -12.8 | i | i | -1.7 | i | i | nt | nt | nt | nt | i | i | i
Cc1sc2c(c1C)C(c1ccc(C(C)(C)C)cc1)=NCC(=O)N2CC(=O)Nc1nccs1 | -17.1 | i | i | -0.06 | i | 6* | 83.5* | 0.482 | i | 94.0%* | nt | nt | nt
Cc1ccc(O)c(C(=O)c2cc(C(=O)NCCC(C)C)c(=O)n(CCC(C)C)c2)c1 | -14.2 | i | -9.48* | -0.22 | i | 19* | 129.5* | 0.389 | 125.7%* | 124.0%* | nt | nt | nt | KCNQ1 ephys val=i;KCNK3 confirm=131.7*;KCNK3 uninduced=0.156*
CCCCCn1c(=O)c(C(=O)Nc2cnccn2)c(O)c2ccccc21 | -10.0 | i | -10.1* | -0.18 | i | 8* | 78.5* | 0.672 | i | 68.0%* | nt | nt | nt
Nc1ccc(CCN2CCN(c3cccc(C(F)(F)F)c3)CC2)cc1 | -4.5 | i | i | 0.23 | i | i | nt | nt | nt | nt | i | i | i
CCCCCCn1c(=O)c(C(=O)Nc2c(C)n(C)n(-c3ccccc3)c2=O)c(O)c2ccccc21 | -18.2 | i | i | -0.01 | i | i | nt | nt | nt | nt | i | i | i
Nc1ccc(S(=O)(=O)N2CCCCC2c2cccnc2)cc1 (configuration not stated) | -2.8 | i | i | -1.38 | i | i | nt | nt | nt | nt | nt | nt | nt
O=C(NCc1ccccc1)c1cccn(Cc2cccc(Cl)c2)c1=O | -8.2 | i | i | -0.3 | -11.1* | i | nt | nt | nt | nt | 57.0%* | i | 30.5%*
COc1ccc(-[n+]2c(-c3ccccc3)cc(-c3ccc(C)cc3)cc2-c2ccccc2)cc1 | -31.2 | i | -8.87* | -12.8* | -16.4* | 15* | 94.5* | 0.44 | 109.3%* | 163.0%* | 60.5%* | 78.0%* | 29.5%* | KCNQ1 ephys val=+
Cc1ccc(CN2CCSc3ccc(C(=O)N4CCC5(CC4)OCCO5)cc32)cc1 | -9.8 | i | i | -0.73 | i | i | nt | nt | nt | nt | nt | nt | nt
CCCCCn1c(=O)c(C(=O)Nc2ccccc2S(N)(=O)=O)c(O)c2ccccc21 | -10.1 | i | i | 0.03 | i | 9* | 75.0* | 0.45 | i | i | nt | nt | nt
Clc1ccc(Cn2ccnc2)cn1 | -11.1 | i | i | -0.02 | i | i | nt | nt | nt | nt | nt | nt | nt
COC(=O)C(O)(c1ccc(NC(=S)NC(=O)c2ccccc2)cc1)C(F)(F)F (configuration not stated) | -6.9 | i | i | -2.15 | -9.65* | i | nt | nt | nt | nt | 46.0%* | i | 25.5%*
Cc1cccc(C2=NCC(=O)N(CC(=O)NCc3ccco3)c3sc4c(c32)CCCC4)c1 | -6.7 | i | i | -1.98 | -11* | i | nt | nt | nt | nt | 41.0%* | i | 30.5%*
COC(=O)c1cccc(N=Cc2c(O)n(Cc3ccc(F)cc3)c(=O)[nH]c2=O)c1 | -10.9 | i | i | 0.99 | i | i | nt | nt | nt | nt | nt | nt | nt
